Assays:
[1] = tested on: PC3 prostate tumor xenografts; test: In vivo MRI of PC3 tumor-bearing mice; parameters: species or system mouse; settings: T1-weighted 3D FLASH, 0.1 mmol/kg i.v., imaged at 10, 20 and 30 min, n = 5
Procedure, shortened: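 Male athymic nude mice carried subcutaneous PC3 xenografts (100 µL of 4×10^7 cells/mL in Matrigel) and were imaged at 5–8 mm tumor diameter on a 1.0 T scanner. Agents in saline were given i.v. at 0.1 mmol/kg Gd3+, with a gadoteridol control. Images were taken pre-contrast and every 10 min to 30 min by axial T1 spin echo (TR 500 ms, TE 8.144 ms) and coronal 3D FLASH (TR 17.362 ms, TE 6 ms, 15°). CNR was the tumor/muscle ROI signal […] normalised to noise.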

[2] = Relaxivity measurement of contrast agents; type: physicochemical; settings: 1.5 T, in water, 37 °C

Row | SMILES | Time of peak CNR in PC3 tumors [1] [min] | r1 relaxivity [2] [mM⁻¹ s⁻¹]
1 | CC(O)CN1CCN(CC(=O)[O-])CCN(CC(=O)[O-])CCN(CC(=O)[O-])CC1.[Gd+3] (stereo not drawn) [Gd(HP-DO3A), gadoteridol] | 10 | 2.9
2 | O=C([O-])CN1CCN(CC(=O)[O-])CCN(CC(=O)O)CCN(CC(=O)[O-])CC1.[Gd+3] [Gd-DOTA] |  | 2.9

From article PMC6026531 (Molecular pharmaceutics, 2017)
